# Bioassay records deposited in PubChem by Johns Hopkins Ion Channel Center.
# Compounds with a hit are over-represented: about 3.7% of the library has one in this group of screens.
# hERG protect = compounds protecting human hERG from proarrhythmic drug block | Q12809 | CHO-hERG, FluxOR thallium flux, dofetilide IC70 present | activation (rescue from dofetilide block), less the hit threshold, % at 10 µM | 310,000 tested, 0.51% active | AID 1511;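 active = activation above the mean of controls blocked by dofetilide plus 5 SD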;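 note: thallium influx through hERG after potassium depolarization seen as dye fluorescence rise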
# Kir21 inh = inhibitors of mouse Kir2.1 inward-rectifier potassium channel. HEK293-Kir2.1, FluxOR thallium flux fluorescence; stronger effect = lower value. B-score at 10 µM. 310,000 tested, 0.85% active. AID 1672;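 active = fluorescence ratio B-score at or below minus 3 SD of library scores, with starting-brightness B-score within 2 SD, cut at about -4.2 in these data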;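 note: channel flux triggered by added potassium and thallium sulfate stimulus; B-score of peak minus minimum fluorescence over baseline after thallium stimulus; more negative B-score means stronger Kir2.1 block with less thallium influx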
# KCNK3 block = human KCNK3 channel inhibition, primary screen; B-score at 10 µM; 340,000 tested, 0.84% active; CHO-KCNK3 thallium flux, FluxOR fluorescence; stronger effect = lower value; O14649;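 active = B-score under library mean minus 4 SD, starting fluorescence ratio at most library mean plus 5 SD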;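 note: more negative B-score means stronger inhibition of thallium flux through KCNK3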
# KCNQ1 act = potentiators or activators of human KCNQ1 potassium channel; P51787; CHO-K1 KCNQ1, thallium flux FluxOR fluorescence; stronger effect = higher value; B-score at 10 µM; 310,000 tested, 0.35% active;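 active = fluorescence ratio B-score, a plate-corrected score, at least three library SD, with initial intensity B-score within 5 SD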
#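 Assay system: stable KCNQ1 CHO-K1 line; medium: assay buffer, equal DMSO in all wells; timing: 90 min dye loading and 20 min compound exposure, both at room temperature; technique: kinetic FluxOR thallium fluorescence, 10-s 1-Hz baseline, 110-s post-stimulus read; read-out basis: B score of baseline-normalized fluorescence ratio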
# KCNQ1 inh = blocks the human KCNQ1 potassium channel; P51787; CHO-K1 KCNQ1, FluxOR thallium flux fluorescence; stronger effect = higher value; B-score at 10 µM; 310,000 tested, 1.3% active; AID 2642;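 active = compounds whose thallium flux B-score, printed positive for inhibition, exceeds three library SD while starting fluorescence stays within three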;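 note: channel opened by potassium depolarization with thallium stimulus after 20 min compound exposure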
# KCNK9 block = blocks the human KCNK9 two-pore domain potassium channel; Q9NPC2; HEK293 KCNK9, FluxOR thallium flux fluorescence; stronger effect = lower value; B-score at 10 µM; 310,000 tested, 1.2% active; AID 488922;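 active = ratio B-score over 3 SD below the library mean, with starting fluorescence within 5 SD of its mean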;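 note: negative B-score means less thallium flux so channel inhibition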
# Target sequence (Q9NPC2 whole entry, looked up, the tested form may be a part): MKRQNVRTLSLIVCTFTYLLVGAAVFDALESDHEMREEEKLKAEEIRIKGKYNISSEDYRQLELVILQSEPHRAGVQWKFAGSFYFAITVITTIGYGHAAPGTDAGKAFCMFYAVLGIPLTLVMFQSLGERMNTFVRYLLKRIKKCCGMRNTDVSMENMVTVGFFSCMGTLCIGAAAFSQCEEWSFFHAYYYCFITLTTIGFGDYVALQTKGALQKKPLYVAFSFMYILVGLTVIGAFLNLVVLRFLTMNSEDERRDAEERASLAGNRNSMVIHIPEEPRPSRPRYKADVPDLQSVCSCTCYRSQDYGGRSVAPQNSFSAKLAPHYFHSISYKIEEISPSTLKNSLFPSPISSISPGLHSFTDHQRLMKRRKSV
# Active calls of the source: *; i = inactive; · = not tested or not shown.
SMILES,hERG protect,Kir21 inh,KCNK3 block,KCNQ1 act,KCNQ1 inh,KCNK9 block
CN(C1CCCCC1)S(=O)(=O)c1cccc2nsnc12,-3.7,-5.11*,i,i,i,i
O=C(CSc1nc2ccccc2o1)Nc1ccccc1N1CCOCC1,-7.4,-8.77*,i,i,i,i
O=C(CCC(=O)N1CCOc2ccc(Cl)cc21)NCCCN1CCC(Cc2ccccc2)CC1,-19.8,-6.64*,i,i,i,i
COCCCNC(=O)C(C#N)c1nc2ccccc2nc1N1CCCC1 (stereo unspecified),-9.3,0.61,i,i,i,i
CCOC(=O)C(=Cc1ccc2c(c1)OCO2)c1ccccc1,·,·,-9.8*,·,·,·
Clc1ccc2c(N/N=C/c3cccc(Br)c3)ccnc2c1,-3.3,-0.73,i,i,9*,i
O=C(Nc1nccs1)c1cc(-c2ccco2)nc2ccccc12,-20.6,1.68,i,i,i,i
CNc1nc(Nc2ccc(C(C)=O)cc2)nc(OC(C(F)(F)F)C(F)(F)F)n1,-5.8,0.64,i,i,i,i
O=C(OC1CCOC1=O)C1CCN(S(=O)(=O)c2ccc(Cl)c(C(F)(F)F)c2)CC1 (stereo unspecified),-7.0,1.03,i,i,i,i
Cc1ccc(C2=NN(CCC#N)C(=O)CO2)cc1,-1.2,-0.35,i,i,i,i
CC(C)Cc1nnc(NC(=O)c2ccc3c(c2)OCCO3)s1,·,·,i,·,·,·
COc1ccccc1N1C(=O)C2C(C(=O)c3ccccc3)=NN(c3ccccc3)C2C1=O (stereo unspecified),-0.1,-0.35,i,i,6*,i
C=CCN1C(=O)c2ccc(C(=O)NCC(=O)Nc3c(C)cc(C)cc3C)cc2C1=O,·,·,i,·,·,·
O=C(CNC(=O)N1CC(=O)Nc2ccccc21)NCCc1c[nH]c2ccccc12,-6.5,0.61,i,i,i,i
CC[n+]1ccc(/C=C/c2ccc(N(C)C)cc2)c2ccccc21,·,·,-9.93*,·,·,·
CN(C)S(=O)(=O)c1cc(NC(=O)CSc2nn(-c3ccc(Cl)cc3)c(=S)s2)ccc1Cl,-12.4,-0.07,i,i,i,i
CC1CN(C(=O)c2ccc(CNS(=O)(=O)c3cccc(Cl)c3)cc2)CC(C)O1 (stereo unspecified),-7.8,0.15,i,i,i,i
COC(=O)C1=C(C)N(Cc2ccccc2)C(=NCCc2cccnc2)N[C@H]1c1ccccc1,-7.2,-11.1*,i,i,i,i
CSc1nc2c(c(=O)[nH]1)C(c1ccccc1Cl)CC(=O)N2 (stereo unspecified),9.7*,2.29,i,i,i,i
CC(=O)N/C(=N\c1nc(C)cc(C)n1)Nc1ccc(Cl)cc1Cl,-8.1,0.46,i,i,i,i
N#C/C(=C\c1cccnc1)C(=O)Nc1cccc(Cl)c1,8.5*,-2.46,i,i,i,i
COc1ccccc1NC(=O)c1cccc(NC(=O)c2ccco2)c1,·,·,-9.37*,·,·,·
Cc1cccc(OCc2n(CC(=O)OC3CC(C)CCC3C(C)C)c3ccccc3[n+]2C)c1 (stereo unspecified),-30.8,-12.8*,-12.6*,i,9*,i
O=c1c(O)c(-c2cccs2)oc2ccccc12,33.5*,-3.95,i,55*,i,i
COc1ccccc1N1CCN(C(=O)CCSCc2ccccc2F)CC1,-24.2,-0.23,i,i,i,i
CCOc1cc(CNCCCN2CCOCC2)cc(Br)c1OCc1ccccc1Cl,-32.9,-6.28*,i,i,i,i
C=CCn1c(C)cc(-c2csc(NC)n2)c1C,·,·,i,·,·,·
Cc1noc(C)c1COC(=O)[C@@H](NC(=O)c1ccccc1)C(C)C,-6.6,-0.74,i,i,i,i
